Bioassay records as filed in PubChem BioAssay.
TRPC4 act: activators of mouse TRPC4 channel, primary screen, Fluo4 calcium, HEK293 TRPC4beta/mu-opioid cells | B-score at 10 µM | Fluo4 calcium fluorescence; hits give high values | hit rate 0.49% among 310,000 | Short transient receptor potential channel 4 (Mus musculus), Q9QUQ5;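 active = B-score above 5 SD of library B-scores, and initial fluorescence ratio not above library mean plus 5 SD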;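 also: positive B-score marks a calcium rise read as TRPC4 activation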
Target sequence (Q9QUQ5 whole entry, looked up): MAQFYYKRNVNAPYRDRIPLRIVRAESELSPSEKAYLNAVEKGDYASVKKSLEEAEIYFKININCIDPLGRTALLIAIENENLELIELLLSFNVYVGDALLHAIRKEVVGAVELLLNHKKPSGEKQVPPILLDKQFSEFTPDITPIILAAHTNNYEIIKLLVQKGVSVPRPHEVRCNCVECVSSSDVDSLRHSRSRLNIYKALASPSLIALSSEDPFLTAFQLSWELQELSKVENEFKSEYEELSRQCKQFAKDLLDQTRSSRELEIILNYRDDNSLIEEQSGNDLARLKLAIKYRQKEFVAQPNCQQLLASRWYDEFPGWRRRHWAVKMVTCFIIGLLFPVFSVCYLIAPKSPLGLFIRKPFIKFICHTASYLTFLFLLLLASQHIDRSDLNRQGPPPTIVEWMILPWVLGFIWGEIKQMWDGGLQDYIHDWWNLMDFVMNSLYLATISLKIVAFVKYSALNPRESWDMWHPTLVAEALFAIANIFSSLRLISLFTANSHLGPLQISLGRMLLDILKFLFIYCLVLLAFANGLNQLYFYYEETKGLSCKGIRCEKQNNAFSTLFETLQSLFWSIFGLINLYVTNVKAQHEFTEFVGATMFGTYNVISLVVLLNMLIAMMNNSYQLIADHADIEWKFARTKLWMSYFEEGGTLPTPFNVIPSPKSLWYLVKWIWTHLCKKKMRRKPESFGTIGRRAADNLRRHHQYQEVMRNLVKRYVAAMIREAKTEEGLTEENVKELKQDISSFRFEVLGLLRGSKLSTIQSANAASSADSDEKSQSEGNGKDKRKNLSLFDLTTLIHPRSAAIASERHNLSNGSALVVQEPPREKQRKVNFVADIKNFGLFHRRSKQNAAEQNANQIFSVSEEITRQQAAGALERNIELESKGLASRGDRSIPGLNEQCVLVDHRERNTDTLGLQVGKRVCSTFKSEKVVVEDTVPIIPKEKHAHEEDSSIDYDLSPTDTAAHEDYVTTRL
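Assay system: HEK293 stable line with TRPC4beta plus mu-opioid receptor; schedule: 45 min room-temperature Fluo4 loading, 110 s read; technique: kinetic Fluo4 calcium fluorescence; evaluation: integrated baseline-normalised fluorescence ratio, converted to per-well B score; controls: buffer (low) and maximal DAMGO (high)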
TRPC4 potent: positive allosteric modulators of TRPC4, primary screen, cell-based, mouse TRPC4beta, HEK293 mu-opioid, Fluo-4 calcium; Short transient receptor potential channel 4 (Mus musculus), Q9QUQ5; DAMGO EC20, Fluo-4 Ca2+ flux; hits give high values; B-score at 10 µM; hit rate 0.42% among 310,000; AID 2227, 2009;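 active = B-score of calcium response area above 5 SD of library B-scores, with initial fluorescence ratio within 5 SD of library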
TRPC4 block: inhibitors of mouse TRPC4 channel, primary screen, Fluo4 calcium, HEK293 TRPC4beta/mu-opioid cells; DAMGO-evoked Fluo4 calcium flux; hits give low values; hit rate 0.39% among 300,000; B-score at 10 µM; Short transient receptor potential channel 4 (Mus musculus), Q9QUQ5;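 active = B-score over 3 SD under the library average, no early fluorescence shift, positive overall ratio signal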
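Material: HEK293 cells with stable TRPC4beta plus mu-opioid receptor expression / Probe or stimulus: DAMGO in two steps, submaximal then maximal / Compound: single concentration per test compound / Technique: kinetic Fluo4 fluorescence imaging of calcium influx / Read-out: per-well B score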
CR mimetic SO: reduction of superoxide in aged yeast, primary screen, HTS. AID 2690, 2010. S. cerevisiae aged cells, superoxide DHE fluorescence; hits give low values. superoxide response (% of plate mean), % at 10 µM. hit rate 0.18% among 330,000;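 active = superoxide response under a set limit, about three screen SD below normal, cut at about 65% in these data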;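 also: yeast aged for seven days with compound at 30 °C before DHE staining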
TRPC6 inhibitor: mouse TRPC6 channel inhibitors, primary screen, cell-based, HEK293, membrane potential dye; AID 2553, 2010; Short transient receptor potential channel 6 (Mus musculus), Q61143; ACh-evoked depolarization; hits give low values; B-score at 10 µM; hit rate 1.1% among 310,000;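 active = B-score under library mean minus 3 SD, initial fluorescence not abnormally high, positive integrated signal ratio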;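 also: B-score derived from integrated fluorescence ratio over the kinetic read; more negative B-score means stronger inhibition of depolarization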
TRPC6 act: mouse TRPC6 channel activators, primary screen, cell-based, HEK293, membrane potential dye; Short transient receptor potential channel 6 (Mus musculus), Q61143; HEK293-TRPC6 membrane potential dye fluorescence; hits give high values; B-score at 10 µM; hit rate 0.13% among 310,000;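 active = B-score of the integrated fluorescence ratio above library mean plus 3 SD, and starting fluorescence ratio within library mean plus 5 SD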;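 also: higher score means more depolarization so channel activation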
TRPC4 sel inh 2: second selectivity test of TRPC6 inhibitors: effect on mouse TRPC4. shares compounds with TRPC6 inhibitor. HEK293 TRPC4/MOR, membrane potential dye fluorescence; channel activated by saturating DAMGO dose. inhibition, % at 10 µM. hit rate 42% among 920. AID 2776;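 active = compounds whose fluorescence signal differed from control wells by over 3 SD, either direction, in both duplicate plates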
TRPC4 spec: mouse TRPC4 modulation by TRPC6 hits, confirmation, selectivity assay for TRPC6 inhibitor project, cell-based, HEK293 TRPC4/mu-opioid, membrane potential dye | hit rate 61% among 920 | membrane potential fluorescence | shares compounds with TRPC6 inhibitor | activity change, negative = inhibition, % at 10 µM;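 active = rise or fall in signal beyond 3 SD of buffer-only wells in both replicate plates, either sign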;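 also: integrated kinetic ratio of fluorescence range over baseline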
HEK293 MPD ctr 2-1: nonspecific membrane potential effects, parental HEK293, confirmation, counter-screen for TRPC6 inhibitor project, cell-based, second counter screen | AID 2779, 2010 | signal change vs control, % at 10 µM | parental HEK293 membrane potential dye fluorescence; maximal acetylcholine challenge after compound addition | shares compounds with TRPC6 inhibitor | hit rate 31% among 920;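 active = membrane potential signal moving either way by over 3 SD of the maximum-effect control, in both duplicate plates, meaning non-specific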
HEK293 MPD ctr-1: membrane potential modulation in parental HEK293, confirmation, counter-screen for TRPC6 inhibitor project, cell-based. shares compounds with TRPC6 inhibitor. parental HEK293 membrane potential dye fluorescence. membrane potential signal change, % at 10 µM. hit rate 60% among 920. AID 2780, 2010;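 active = membrane potential signal shifting up or down by more than 3 SD of buffer-only wells, on both duplicate plates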
HEK293 MPD ctr-2: parental HEK293 membrane potential modulation, confirmation, counter-screen for TRPC6 modulator project, cell-based; shares compounds with TRPC6 inhibitor; membrane potential dye fluorescence; membrane potential signal change, % at 10 µM; hit rate 51% among 2,400; AID 488924, 2010;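 active = membrane potential signal moves up or down beyond 5 SD from buffer-only wells, on both duplicate plates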
HEK293 MPD ctr 2-2: second check of TRPC6 modulator effects in parental HEK293 cells. membrane potential dye fluorescence; after compound, maximal acetylcholine stimulation. hit rate 14% among 2,400. AID 488926. inhibition, % at 10 µM. shares compounds with TRPC6 inhibitor;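 active = membrane potential signal drops by more than 5 SD from the mean control signal, in both duplicate plates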
TRPC4/MOR mod: TRPC4 modulation by TRPC6 hit compounds, confirmation, selectivity assay for TRPC6 modulator project, cell-based, HEK293 TRPC4/mu-opioid, membrane potential dye, mouse. shares compounds with TRPC6 inhibitor. membrane potential fluorescence. percent change from control (negative = decrease, positive = increase), % at 10 µM. hit rate 69% among 2,400;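 active = membrane potential signal moved up or down beyond 5 SD of buffer control wells, in both duplicate plates, actives on both sides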
TRPC4 ctr inh 2: second check of whether TRPC6 modulators also affect mouse TRPC4. shares compounds with TRPC6 inhibitor. HEK293 TRPC4/mu-opioid, membrane potential dye fluorescence; stimulated with maximal-effect DAMGO. inhibition, % at 10 µM. hit rate 55% among 2,400;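 active = drop in membrane potential signal beyond 5 SD of the control wells in both duplicate plates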;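 also: TRPC4 counter screen for TRPC6 hits run under conditions tuned for TRPC6 not TRPC4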
TRPC6 block conf: mouse TRPC6 channel inhibitors, confirmation, HEK293 cells, membrane potential dye, duplicate; shares compounds with TRPC6 inhibitor; ACh-evoked depolarization; inhibition, % at 10 µM; hit rate 43% among 3,300;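 active = fluorescence ratio falls more than 5 SD below the full-stimulation control mean, in both duplicate runs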;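 also: integrated fluorescence ratio of peak minus minimum over baseline after agonist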
TRPC6 act conf: mouse TRPC6 channel activators, confirmation, HEK293 cells, membrane potential dye, duplicate; activation, % at 10 µM; AID 488961, 2010; HEK293-TRPC6 membrane potential dye fluorescence, FDSS; shares compounds with TRPC6 inhibitor; hit rate 11% among 2,800;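 active = ratio signal rise beyond 5 SD above unstimulated control wells' mean, seen in both duplicate runs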
Each line names hits and unclear results; the compound was inactive in the other large screens (follow-up assays come after a bar, where shown); ! = not active in a repeat. Most compounds without a hit are left out; they make up all but 2.3% or so of the library.

C/C(=N\Nc1nc2ccccc2[nH]1)c1ccc2c(c1)OCO2	TRPC4 block -8, TRPC6 inhibitor -10.2 | TRPC4 sel inh 2 40.5% | TRPC4 spec -19.5% | HEK293 MPD ctr 2-1 37.5% | HEK293 MPD ctr-1 -346.5% | TRPC6 block conf 58.5% | TRPC6 act conf inactive
CN1CC(=O)N/C1=N\C(=O)Nc1ccc2c(c1)N(C)C(=O)CS2	none
CCOCCCNc1c2c(nc3cc(-c4ccc(F)cc4)nn13)CCC2	none
Cc1ccc(C(=O)NNC2=Nc3cccc4cccc2c34)cc1	TRPC6 inhibitor -5.3 | HEK293 MPD ctr-2 inactive | HEK293 MPD ctr 2-2 inactive | TRPC4/MOR mod inactive | TRPC4 ctr inh 2 inactive | TRPC6 block conf inactive | TRPC6 act conf inactive
CCOC(=O)CN1C(=O)C(=O)N(Cc2c(Cl)cccc2Cl)C1=O	TRPC6 inhibitor -5.6 | HEK293 MPD ctr-2 inactive | HEK293 MPD ctr 2-2 inactive | TRPC4/MOR mod inactive | TRPC4 ctr inh 2 inactive | TRPC6 block conf inactive | TRPC6 act conf inactive
Brc1ccc2nc(-c3c[nH]c4ccccc34)cn2c1	TRPC6 inhibitor -6.3 | HEK293 MPD ctr-2 inactive | HEK293 MPD ctr 2-2 inactive | TRPC4/MOR mod -10% | TRPC4 ctr inh 2 54% | TRPC6 block conf inactive | TRPC6 act conf inactive
CCOc1ccc(N=c2scc(-c3ccccc3)n2CCO)cc1	none
COc1ccccc1Nc1nc(N)nc(CSC(=S)N2CCC(C)CC2)n1	TRPC6 inhibitor -5.5 | HEK293 MPD ctr-2 inactive | HEK293 MPD ctr 2-2 inactive | TRPC4/MOR mod inactive | TRPC4 ctr inh 2 inactive | TRPC6 block conf 78%
CCC(=O)Nc1ccc(C(=O)OCC(=O)c2cccs2)cc1	none
Cc1cc(NC(=O)COC(=O)CCS(=O)(=O)c2ccc(C)c(C)c2)no1	none
CC1CC(C)(C)NC(=S)N1CCC(=O)NCCc1ccc(Cl)cc1 (stereo not given)	none
C/C(=N\Nc1nc2ccccc2[nH]1)c1ccc2c(c1)OCCO2	TRPC6 inhibitor -7.24 | TRPC4 sel inh 2 41.0% | TRPC4 spec -23.8% | HEK293 MPD ctr 2-1 inactive | HEK293 MPD ctr-1 -263.0% | TRPC6 block conf 67.0% | TRPC6 act conf inactive
CCOC(=O)c1cnc2ccc(Br)cc2c1NCCO	none
CCN(CC)S(=O)(=O)c1ccc(N2CCCCC2)c(NC(=O)c2ccncc2)c1	TRPC6 inhibitor -6.61 | TRPC4 sel inh 2 inactive | TRPC4 spec 10.0% | HEK293 MPD ctr 2-1 inactive | HEK293 MPD ctr-1 6.7% | TRPC6 block conf inactive
CSc1nc(N)c2c3c(sc2n1)CN(C)CC3	TRPC6 inhibitor -7 | HEK293 MPD ctr-2 -124% | HEK293 MPD ctr 2-2 inactive | TRPC4/MOR mod -25% | TRPC4 ctr inh 2 inactive | TRPC6 block conf inactive | TRPC6 act conf inactive
CCN1C(=S)SC(=O)C1=C1C=C(C)N(CCO)C(C)=C1	TRPC4 act 47, TRPC6 act 40 | HEK293 MPD ctr-2 812% | HEK293 MPD ctr 2-2 159% | TRPC4/MOR mod 134% | TRPC4 ctr inh 2 inactive | TRPC6 act conf 458%
Cc1c(Cl)c([N+](=O)[O-])nn1CCCC(=O)Nc1c(Cl)cccc1Cl	none
COC(=O)[C@H](C)NC(=O)Nc1ccc(C)c(C)c1	none
O=C1CC(c2c[nH]c3ccccc23)C(=O)N1 (stereo not given)	none
Cc1c(N(C)C)nc2ccccc2c1N	TRPC6 inhibitor -10 | TRPC4 sel inh 2 44% | TRPC4 spec -18% | HEK293 MPD ctr 2-1 inactive | HEK293 MPD ctr-1 -312% | TRPC6 block conf inactive | TRPC6 act conf inactive
O=C(O)c1ccc(N/N=C/C2=C(N3CCOCC3)C(=C\c3ccccc3)/CC2)cc1	TRPC4 act 51, TRPC6 act 22 | HEK293 MPD ctr-2 856% | HEK293 MPD ctr 2-2 inactive | TRPC4/MOR mod 191% | TRPC4 ctr inh 2 inactive | TRPC6 block conf inactive | TRPC6 act conf 350%
c1ccc2c(N3CCOCC3)c3c(nc2c1)CCC3	TRPC6 inhibitor -5.32 | HEK293 MPD ctr-2 -283.0% | HEK293 MPD ctr 2-2 inactive | TRPC4/MOR mod -40.5% | TRPC4 ctr inh 2 48.0% | TRPC6 block conf inactive | TRPC6 act conf inactive
CCOC(=O)C1=NN(c2ccc(Cl)cc2)C(c2ccccc2)CC1=O (stereo not given)	TRPC6 inhibitor -7.47 | TRPC4 sel inh 2 inactive | TRPC4 spec inactive | HEK293 MPD ctr 2-1 inactive | HEK293 MPD ctr-1 inactive | TRPC6 block conf inactive | TRPC6 act conf inactive
